These results are taken from PMC4238591 (Analytical Chemistry, 2014).

A short description of series [1]: SHG isotherm of nonspecific binding of CTB to pure DOPC bilayer. The conditions noted are these: entire CTB concentration range examined (0.22 to 13 nM).
For series [2] the following is noted: SPR, 120–240 nM CTB, cited from earlier work. A general note: In SPR one partner is held on a chip, and binding of the other changes the refractive index at the surface.
For series [3] the following is noted: fluorescence; 1 mol % GM1; Hill–Waud model; cited from earlier work.
Series [4] is classed as binding, Ovine.
The test system of series [5] is N-acetylgalactose receptors on Chinese hamster ovarian (CHO) cells. Particulars: lectin iodination, PnA 10–60 μM, at least 1 h incubation; cited from earlier work.
Series [6] in a line: SHCS of nonspecific binding of PnA to pure DOPC bilayer. The conditions noted are these: 0.43, 3 and 12 μM PnA, pure DOPC bilayer without GM1. The procedure, abridged: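 Data were recorded after steady-state equilibrium on each laser pulse (20 Hz, 50 ms step). For each protein concentration, 20 sets of 5000 points each (1.4 h) were taken. Each set's FFT was multiplied by its complex conjugate, the sets were averaged, and the result was inverse-transformed to give the autocorrelation. Time-zero points were normalized to matching specific-binding data (5 mol % GM1 in DOPC).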

Series [7] can be described thus: SHCS of PnA binding to 5 mol % GM1-doped DOPC lipid bilayer. On the set-up: species or system Ovine. The conditions noted are these: for equilibrium binding affinity Ka: eq 2.
For series [8] the following is noted: cited from earlier work.
The mark [9] stands for this setting: [PnA] 0.43 μM, 5 mol % GM1, SHCS.
Setting [10] is: [PnA] 3.0 μM, 5 mol % GM1, SHCS.
Where [11] appears, read: [PnA] 12.2 μM, 5 mol % GM1, SHCS.

Where “and” joins values, the source holds several entries; their conditions need not be identical. Equal entries are not always repeated. Where two headings read alike, the source gives them in different places.

One may read the Kd as the free concentration of one partner at which half of the binding sites on the other are occupied at equilibrium, for simple one-to-one binding. As for CTB, the nonspecific binding result in series [1] was “negligible nonspecific binding”. The kon in series [2] (5 mol % GM1-doped lipid bilayer) was 1.27 × 10^6 M^–1·s^–1. For the same molecule, in series [2] (steady-state equilibrium), the Kd is 0.00461 nM. In series [3], the Ka entry is listed as “(3.2 ± 0.7) × 10^9 M ^–1”, the Kd was 0.31 nM and the “n (Hill coefficient)” value was 1.9. For the same molecule, the koff in series [4] was 3.6 ± 0.5 ×10^–5 s^–1 and 3.2 ± 0.4 ×10^–5 s^–1 and 2.5 ± 0.2 ×10^–5 s^–1.

B1: PnA: Peanut (Arachis hypogaea) agglutinin, tetrameric lectin that binds specifically to terminal D-galactosyl groups; from Sigma-Aldrich (protein, UniProt P02872 24-273, looked up)
Galactose-binding lectin: AETVSFNFNSFSEGNPAINFQGDVTVLSNGNIQLTNLNKVNSVGRVLYAMPVRIWSSATGNVASFLTSFSFEMKDIKDYDPADGIIFFIAPEDTQIPAGSIGGGTLGVSDTKGAGHFVGVEFDTYSNSEYNDPPTDHVGIDVNSVDSVKTVPWNSVSGAVVKVTVIYDSSTKTLSVAVTNDNGDITTIAQVVDLKAKLPERVKFGFSASGSLGGRQIHLIRSWSFTSTLITTTRRSIDNNEKKIMNMASA
For B1, the Ka entry in series [5] is given as “(4.5 ± 1) × 10^6 M^–1”; in series [7] (60 μM PnA, 5 mol % GM1, SHCS) it was “(8.4 ± 1.4) × 10^6 M^–1”; in series [7] ([PnA] 0.43 μM, calculated by eq 2) it was 37 ± 8 ×10^8 M^–1; in series [7] ([PnA] 3.0 μM, calculated by eq 2), 1.7 ± 0.2 ×10^8 M^–1; in series [7] ([PnA] 12.2 μM, calculated by eq 2), 0.41 ± 0.05 ×10^8 M^–1. Also, in series [6], the nonspecific binding result is “negligible nonspecific binding”. In addition, the adsorption rate entry was “(3.7 ± 0.3) × 10^6 M^–1·s^–1” in series [7] (0.43 μM PnA, 5 mol % GM1, SHCS); “(3.9 ± 0.3) × 10^5 M^–1·s^–1” in series [7] (3 μM PnA, 5 mol % GM1, SHCS); “(1.1 ± 0.1) × 10^5 M^–1·s^–1” in series [7] (12 μM PnA, 5 mol % GM1, SHCS); “(3.1 ± 0.3) × 10^4 M^–1·s^–1” in series [7] (60 μM PnA, 5 mol % GM1, SHCS). The desorption rate entry in series [7] (0.43 μM PnA, 5 mol % GM1, SHCS) was “(1.0 ± 0.2) × 10^–3 s^–1”; in series [7] (3 μM PnA, 5 mol % GM1, SHCS), “(2.2 ± 0.2) × 10^–3 s^–1”; in series [7] (12 μM PnA, 5 mol % GM1, SHCS), “(2.7 ± 0.2) × 10^–3 s^–1”; in series [7] (60 μM PnA, 5 mol % GM1, SHCS), “(3.7 ± 0.5) × 10^–3 s^–1”. In addition, the “equilibrium binding affinity Ka” value in series [7] (0.43 μM PnA, SHCS) is “(3.7 ± 0.8) × 10^9 M^–1”; in series [7] (3 μM PnA, SHCS), “(1.7 ± 0.2) × 10^8 M^–1”; in series [7] (12 μM PnA, SHCS), “(4.1 ± 0.5) × 10^7 M^–1”. Further, the koff is reported as 1.0 ± 0.2 ×10^–3 s^–1 in series [7] (setting [9]), 2.2 ± 0.2 ×10^–3 s^–1 in series [7] (setting [10]) and 2.7 ± 0.2 ×10^–3 s^–1 in series [7] (setting [11]). Moreover, the kon in series [7] (setting [9]) is on record as 37 ± 3 ×10^5 M^–1·s^–1; in series [7] (setting [10]), 3.9 ± 0.3 ×10^5 M^–1·s^–1; in series [7] (setting [11]), 1.1 ± 0.1 ×10^5 M^–1·s^–1. Also, the pI in series [8] was around 6.
